# According to article PMC5788574 (The Journal of comparative neurology, 2017):
# pKi: −log10 of the molar value.
# Experiments:
# [1] = partial agonist; ref Niaura, Jones, & Kirkpatrick, 2006; cited from earlier work
# α4β2* nAChRs [2] = test: Human brain [18F]Nifene PET, distribution volume ratio; assay type: in vivo; conditions: for DVR ATR / DVR CB / DVR Frontal cortex / DVR LG / DVR OG / DVR Pit / DVR Red Nucleus / DVR SLF / DVR SN/VTA / DVR Thalamus: corpus callosum reference
# Procedure, shortened: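 Eight healthy volunteers (4 male, 4 female), 21–69 years. Bolus of about 185 MBq radiotracer, then 90 min dynamic 3-D acquisition on an HR+ scanner. Frames were […], reconstructed by filtered back projection with a 4 mm Gaussian filter. FreeSurfer regions came from coregistered 3 T MRI. Parametric DVR images were made by MRTM2 with corpus callosum as reference.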
# α4β2* nAChRs [3] = test: Rhesus monkey brain [18F]Nifene PET; assay type: in vivo, rhesus monkey (Macaca mulatta)
# Procedure, shortened: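 Rhesus monkeys (8–10 kg) had ketamine/xylazine IM, or ketamine/atropine IM plus 1–2% isoflurane. A bolus of about 48–111 MBq radiotracer was followed by at least 120 min acquisition on an HR+ or microPET scanner. Data were binned into 23 frames and reconstructed by filtered back projection. Circular ROIs on cerebellum, thalamus, lateral geniculate and cortex gave time-activity curves and BPND.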
# α4β2* nAChRs [4] = test: Rat brain [18F]Nifene PET/CT; assay type: in vivo; conditions: rat PET
# Procedure, shortened: (§1)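 Sprague-Dawley rats (250–400 g) were induced with 4% isoflurane and kept on 2.5% during the scan. A bolus of about 24 MBq radiotracer was followed by dynamic acquisition for up to 120 min, then CT for attenuation correction. Images were normalized to stereotaxic space via an MRI rat template. Time-activity curves came from atlas-guided VOIs without partial volume correction. Logan noninvasive DVR, with BPND = DVR−1.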
# α4β2* nAChRs [5] = test: Mouse brain [18F]Nifene PET/CT; assay type: in vivo; conditions: mouse PET
# Procedure, shortened: as §1, with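 “BALB/c mice (25–30” for “Sprague-Dawley rats (250–400”, “2%” for “2.5%”, “9.25” for “24”, “coregistered” for “normalized”, “to” for “to stereotaxic space via”, “mouse” for “rat”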
# α4β2* nAChRs [6] = test: [18F]Nifene PET across species; assay type: in vivo; conditions: all species (mice, rats, monkeys, and humans)
# [7] = Tolerability of [18F]Nifene in human PET subjects; assay type: in vivo; conditions: 185 MBq, <0.10 μg per injection
# Procedure, shortened: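 Healthy volunteers aged 21–69 (4 male, 4 female) studied under an FDA investigational new drug application. Each received a bolus of about 185 MBq radiotracer in sterile saline. Vital signs and laboratory results were assessed for adverse or clinically detectable pharmacologic effects.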
# [8] = after intravenous administration; ref Kant et al., 2011; cited from earlier work
# nAChR α2β4 = nAChR α2β4 (Homo sapiens, UniProt P30926+Q15822); test: biochemical; assay type: binding
# Chain of nAChR α2β4 (Q15822 27-529): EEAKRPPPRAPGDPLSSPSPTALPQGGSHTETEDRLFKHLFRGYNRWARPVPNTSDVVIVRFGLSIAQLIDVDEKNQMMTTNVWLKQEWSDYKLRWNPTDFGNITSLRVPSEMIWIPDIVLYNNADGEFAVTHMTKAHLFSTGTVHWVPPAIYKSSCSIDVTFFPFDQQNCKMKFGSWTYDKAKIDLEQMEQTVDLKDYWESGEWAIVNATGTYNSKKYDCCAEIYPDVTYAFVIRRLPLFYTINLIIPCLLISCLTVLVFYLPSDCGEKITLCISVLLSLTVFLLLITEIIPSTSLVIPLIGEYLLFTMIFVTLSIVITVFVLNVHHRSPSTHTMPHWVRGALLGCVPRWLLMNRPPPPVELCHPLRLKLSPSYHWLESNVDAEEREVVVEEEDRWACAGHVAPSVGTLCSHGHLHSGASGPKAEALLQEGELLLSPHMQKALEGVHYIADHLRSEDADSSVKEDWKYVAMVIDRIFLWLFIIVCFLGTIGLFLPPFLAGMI
# Chain of nAChR α2β4 (P30926 22-498): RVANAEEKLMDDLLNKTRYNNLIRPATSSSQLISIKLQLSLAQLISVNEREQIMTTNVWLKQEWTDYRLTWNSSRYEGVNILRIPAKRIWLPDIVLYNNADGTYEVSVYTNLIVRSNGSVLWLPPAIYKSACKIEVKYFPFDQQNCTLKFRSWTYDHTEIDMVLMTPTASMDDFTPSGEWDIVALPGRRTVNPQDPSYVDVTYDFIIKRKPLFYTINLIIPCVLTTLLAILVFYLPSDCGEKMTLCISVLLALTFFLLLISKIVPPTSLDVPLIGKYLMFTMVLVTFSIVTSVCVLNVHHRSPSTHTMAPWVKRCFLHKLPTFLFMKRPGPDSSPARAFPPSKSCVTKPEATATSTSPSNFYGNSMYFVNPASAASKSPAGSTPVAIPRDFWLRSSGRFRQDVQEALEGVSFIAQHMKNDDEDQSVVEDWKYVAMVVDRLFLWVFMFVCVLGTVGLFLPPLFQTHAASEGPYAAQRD
# hβ4 nAChR subtypes = assay type: binding, human; conditions: read-out: Affinity for hβ4 nAChR subtypes; range over α4β4, α3β4, α2β4
# hα2β2 nAChR = hα2β2 nAChR (Homo sapiens, UniProt P17787+Q15822); test: biochemical; assay type: binding
# Chain of hα2β2 nAChR (Q15822 27-529): as the sequence (Q15822 27-529) above
# Chain of hα2β2 nAChR (P17787 26-502): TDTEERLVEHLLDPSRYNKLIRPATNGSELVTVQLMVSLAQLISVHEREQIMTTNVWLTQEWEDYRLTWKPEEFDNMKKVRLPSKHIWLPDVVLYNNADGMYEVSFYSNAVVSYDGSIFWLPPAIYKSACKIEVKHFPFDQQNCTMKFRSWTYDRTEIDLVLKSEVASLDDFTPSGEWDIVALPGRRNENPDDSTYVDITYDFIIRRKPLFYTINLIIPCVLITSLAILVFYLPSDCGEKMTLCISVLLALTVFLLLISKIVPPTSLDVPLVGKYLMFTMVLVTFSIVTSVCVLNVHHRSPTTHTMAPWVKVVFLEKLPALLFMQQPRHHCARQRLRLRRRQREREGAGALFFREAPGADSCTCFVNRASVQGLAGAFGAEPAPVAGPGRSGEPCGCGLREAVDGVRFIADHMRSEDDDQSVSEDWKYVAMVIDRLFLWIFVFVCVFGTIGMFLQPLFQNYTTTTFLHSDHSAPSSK
# [9] = human PET, females Avg±SD (4 subjects)
# [10] = human PET, males Avg±SD (4 subjects)
# [11] = human PET, males Avg±SD (4 subjects), listed as 18F-Nifene
compound,measurement,setting,value
c1cnc2cc3c(cc2n1)[C@@H]1CNC[C@H]3C1 [varen-cline],in vivo efficacy compared to nicotine,[1],30–60%
"[18F]c1ncccc1OC[C@@H]1C=CCN1 [[^18F]Nifene, 2-[18F]fluoro-3-[2-((S)-3-pyrrolinyl)methoxy]pyridine]",Binding in habenula,α4β2* nAChRs [2]; human PET,low levels
same,Ratio of thalamus to corpus callosum,α4β2* nAChRs [2]; human PET,2.6
same,"DVR, anterior thalamic radiation (white matter)","α4β2* nAChRs [2]; human PET, all subjects",~ 1.6
same,"DVR, red nucleus","α4β2* nAChRs [2]; human PET, all subjects",1.6–1.7
same,"DVR, superior longitudinal fasciculus","α4β2* nAChRs [2]; human PET, all subjects",~ 1.5
same,DVR ATR,α4β2* nAChRs [2]; [9],1.67
same,DVR CB,α4β2* nAChRs [2]; [9],1.54 ± 0.25
same,DVR Frontal cortex,α4β2* nAChRs [2]; [9],1.38 ± 0.15
same,DVR LG,α4β2* nAChRs [2]; [9],2.46 ± 0.07
same,DVR OG,α4β2* nAChRs [2]; [9],1.41
same,DVR Pit,α4β2* nAChRs [2]; [9],1.57
same,DVR Red Nucleus,α4β2* nAChRs [2]; [9],1.73
same,DVR SLF,α4β2* nAChRs [2]; [9],1.55
same,DVR SN/VTA,α4β2* nAChRs [2]; [9],1.75 ± 0.09
same,DVR Thalamus,α4β2* nAChRs [2]; [9],2.58 ± 0.11
same,DVR ATR,α4β2* nAChRs [2]; [10],1.58
same,DVR CB,α4β2* nAChRs [2]; [10],1.42 ± 0.18
same,DVR Frontal cortex,α4β2* nAChRs [2]; [10],1.31 ± 0.11
same,DVR LG,α4β2* nAChRs [2]; [10],2.17 ± 0.08
same,DVR OG,α4β2* nAChRs [2]; [10],1.31
same,DVR Pit,α4β2* nAChRs [2]; [10],1.45
same,DVR Red Nucleus,α4β2* nAChRs [2]; [10],1.56
same,DVR SLF,α4β2* nAChRs [2]; [10],1.38
same,DVR SN/VTA,α4β2* nAChRs [2]; [10],1.60 ± 0.08
same,DVR Thalamus,α4β2* nAChRs [2]; [10],2.24 ± 0.10
same,DVR ATR,α4β2* nAChRs [2]; [11],1.58 ± 0.13
same,DVR OG,α4β2* nAChRs [2]; [11],1.31 ± 0.12
same,DVR Pit,α4β2* nAChRs [2]; [11],1.45 ± 0.22
same,DVR Red Nucleus,α4β2* nAChRs [2]; [11],1.56 ± 0.13
same,DVR SLF,α4β2* nAChRs [2]; [11],1.38 ± 0.15
same,DVR ATR,α4β2* nAChRs [2]; human one PET,1.68
same,DVR CB,α4β2* nAChRs [2]; human one PET,1.40
same,DVR Frontal cortex,α4β2* nAChRs [2]; human one PET,1.29
same,DVR LG,α4β2* nAChRs [2]; human one PET,2.17
same,DVR OG,α4β2* nAChRs [2]; human one PET,1.41
same,DVR Pit,α4β2* nAChRs [2]; human one PET,1.62
same,DVR Red Nucleus,α4β2* nAChRs [2]; human one PET,1.64
same,DVR SLF,α4β2* nAChRs [2]; human one PET,1.55
same,DVR SN/VTA,α4β2* nAChRs [2]; human one PET,1.53
same,DVR Thalamus,α4β2* nAChRs [2]; human one PET,2.25
same,DVR ATR,α4β2* nAChRs [2]; human seven PET,1.45
same,DVR CB,α4β2* nAChRs [2]; human seven PET,1.50
same,DVR Frontal cortex,α4β2* nAChRs [2]; human seven PET,1.34
same,DVR LG,α4β2* nAChRs [2]; human seven PET,2.17
same,DVR OG,α4β2* nAChRs [2]; human seven PET,1.33
same,DVR Pit,α4β2* nAChRs [2]; human seven PET,1.63
same,DVR Red Nucleus,α4β2* nAChRs [2]; human seven PET,1.37
same,DVR SLF,α4β2* nAChRs [2]; human seven PET,1.18
same,DVR SN/VTA,α4β2* nAChRs [2]; human seven PET,1.68
same,DVR Thalamus,α4β2* nAChRs [2]; human seven PET,2.13
same,DVR ATR,α4β2* nAChRs [2]; human three PET,1.47
same,DVR CB,α4β2* nAChRs [2]; human three PET,1.18
same,DVR Frontal cortex,α4β2* nAChRs [2]; human three PET,1.17
same,DVR LG,α4β2* nAChRs [2]; human three PET,2.08
same,DVR OG,α4β2* nAChRs [2]; human three PET,1.14
same,DVR Pit,α4β2* nAChRs [2]; human three PET,1.17
same,DVR Red Nucleus,α4β2* nAChRs [2]; human three PET,1.56
same,DVR SLF,α4β2* nAChRs [2]; human three PET,1.36
same,DVR SN/VTA,α4β2* nAChRs [2]; human three PET,1.55
same,DVR Thalamus,α4β2* nAChRs [2]; human three PET,2.22
same,DVR ATR,α4β2* nAChRs [2]; human two PET,1.69
same,DVR CB,α4β2* nAChRs [2]; human two PET,1.61
same,DVR Frontal cortex,α4β2* nAChRs [2]; human two PET,1.44
same,DVR LG,α4β2* nAChRs [2]; human two PET,2.26
same,DVR OG,α4β2* nAChRs [2]; human two PET,1.35
same,DVR Pit,α4β2* nAChRs [2]; human two PET,1.36
same,DVR Red Nucleus,α4β2* nAChRs [2]; human two PET,1.67
same,DVR SLF,α4β2* nAChRs [2]; human two PET,1.43
same,DVR SN/VTA,α4β2* nAChRs [2]; human two PET,1.66
same,DVR Thalamus,α4β2* nAChRs [2]; human two PET,2.37
same,Ratio of thalamus to cerebellum,α4β2* nAChRs [3],3.2
same,Ratio of thalamus to cerebellum,α4β2* nAChRs [4],3.1
same,Ratio of thalamus to cerebellum,α4β2* nAChRs [5],2
same,Thalamus reference region ratio,α4β2* nAChRs [6],> 2
same,Tolerability in human subjects,[7],well tolerated in all the human subjects with no adverse side effects
same,Tolerability in human subjects,[7]; listed as [^18F] Nifene,well tolerated with no adverse effects
same,Radioactive components in rat brain,[8],the only radioactive component
"CN1CCC[C@H]1c1cccnc1 [Nicotine, reference compound]",pKi,nAChR α2β4,7.08
same,pKi,hβ4 nAChR subtypes,6.66 to 7.57
same,pKi,hα2β2 nAChR,8.44
